Tests used:
[1] = test system: Vero; assay: Cytotoxicity against african green monkey Vero cells assessed as incorporation of [3H]hypoxanthine after 48 hrs; assay type: cell-based; details: chlorocebus sabaeus
Outline: (§1)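 Vero, MCF7 and THP1 cells were grown under the P. falciparum culture conditions, except that 10% fetal calf serum replaced 5% human serum. Cells were incubated 48 h with serial drug dilutions. Growth was measured by [3H]hypoxanthine incorporation relative to untreated controls. IC50 is the mean ± SEM of ≥3 independent experiments.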

[2] = test system: THP-1; assay: Cytotoxicity against human THP1 cells assessed as incorporation of [3H]hypoxanthine after 48 hrs; assay type: cell-based; details: thp-1, 48 h; outline: as §1
[3] = test system: MCF7; assay: Cytotoxicity against human MCF7 cells assessed as incorporation of [3H]hypoxanthine after 48 hrs; assay type: cell-based; details: mcf7, 48 h; outline: as §1
[4] = test system: Plasmodium vinckei petteri; assay: Antiplasmodial activity against Plasmodium vinckei petteri infected in CD mouse assessed as suppression of parasitemia at 1 mg/kg/day, ip measured on day 5 post-infection by Giemsa staining; assay type: functional; details: 120 h, route intraperitoneal
Outline: (§2)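 Four-day suppressive test in female CD mice (20 ± 2 g) infected with 10^6 P. vinckei petteri-infected erythrocytes on day 0. Groups of five were dosed i.p. (DMSO vehicle) or p.o. (carboxymethylcellulose vehicle) on days 0–3 at 0.5–20 mg/kg/day. Parasitemia was read from Giemsa-stained tail-blood smears (≥5,000 erythrocytes). % inhibition = (control − treated parasitemia)/control × 100.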

[5] = test system: Plasmodium vinckei petteri; assay: Antiplasmodial activity against Plasmodium vinckei petteri infected in CD mouse assessed as suppression of parasitemia at 5 mg/kg/day, ip measured on day 5 post-infection by Giemsa staining; assay type: functional; details: 120 h, route intraperitoneal; outline: as §2
[6] = test system: Plasmodium vinckei petteri; assay: Antiplasmodial activity against Plasmodium vinckei petteri infected in CD mouse assessed as suppression of parasitemia at 10 mg/kg/day, ip measured on day 5 post-infection by Giemsa staining; assay type: functional; details: 120 h, route intraperitoneal
Outline: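 Four-day suppressive test in female CD mice (20 ± 2 g) infected on day 0 with P. vinckei petteri-infected red blood cells in RPMI. Groups of five treated i.p. once daily, days 0–3; DMSO-only mice were the i.p. control. Parasitemia was counted on Giemsa-stained tail-blood smears (at least 5,000 erythrocytes). Inhibition % = (control − treated parasitemia)/control × 100.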

[7] = test system: Plasmodium vinckei petteri; assay: Antiplasmodial activity against Plasmodium vinckei petteri infected in po dosed CD mouse assessed as mean survival time at 5 mg/kg/day, ip for 4 days measured upto day 21 post-infection; assay type: functional
Outline: (§3)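 Female CD mice were infected with 10^6 P. vinckei petteri-infected erythrocytes and dosed i.p. or p.o. on days 0–3, five per group. Survival was followed to day 21. Mean survival time is the area under the Kaplan–Meier survivor function. Where mice survived, an extended mean was obtained by exponential extension of the survivor function to zero. Comparisons used the log rank test.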

[8] = test system: Plasmodium vinckei petteri; assay: Antiplasmodial activity against Plasmodium vinckei petteri infected in po dosed CD mouse assessed as mean survival time at 10 mg/kg/day, ip for 4 days measured upto day 21 post-infection; assay type: functional; outline: as §3
[9] = test system: Plasmodium vinckei petteri; assay: Antiplasmodial activity against Plasmodium vinckei petteri infected in po dosed CD mouse assessed as extended mean survival time at 10 mg/kg/day, ip for 4 days; assay type: functional; outline: as §3
[10] = test system: Plasmodium falciparum; assay: Antiplasmodial activity against Plasmodium falciparum W2 gametocytes assessed as suppression of parasitemia […] by Giemsa staining; assay type: functional, organism-based
Outline: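 W2 gametocytogenesis was induced on day 0 by a modified Ifediba–Vanderberg method, with N-acetylglucosamine added on day 10. Increasing compound dilutions were added on day 13. On day 15, Giemsa-stained thin smears were counted (≥10,000 erythrocytes each) to estimate gametocytemia against untreated and reference-drug controls. IC50 is the mean ± SEM of ≥3 independent experiments.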

[11] = test system: Plasmodium vinckei petteri; assay: Antiplasmodial activity against Plasmodium vinckei petteri infected in CD mouse assessed as suppression of parasitemia at 1 mg/kg/day, po measured on day 5 post-infection by Giemsa staining; assay type: functional; details: 120 h; outline: as §2
[12] = test system: Plasmodium vinckei petteri; assay: Antiplasmodial activity against Plasmodium vinckei petteri infected in CD mouse assessed as suppression of parasitemia at 20 mg/kg/day, po measured on day 5 post-infection by Giemsa staining; assay type: functional; details: 120 h; outline: as §2
[13] = test system: Plasmodium vinckei petteri; assay: Antiplasmodial activity against Plasmodium vinckei petteri infected in CD mouse assessed as suppression of parasitemia at 10 mg/kg/day, po measured on day 5 post-infection by Giemsa staining; assay type: functional; details: 120 h; outline: as §2
[14] = test system: Plasmodium vinckei petteri; assay: Antiplasmodial activity against Plasmodium vinckei petteri infected in ip dosed CD mouse assessed as suppression of parasitemia measured on day 5 post-infection by Giemsa staining; assay type: functional; details: 120 h; outline: as §2
[15] = test system: Plasmodium vinckei petteri; assay: Antiplasmodial activity against Plasmodium vinckei petteri infected in po dosed CD mouse assessed as suppression of parasitemia measured on day 5 post-infection by Giemsa staining; assay type: functional; details: 120 h; outline: as §2
[16] = test system: Plasmodium vinckei petteri; assay: Antiplasmodial activity against Plasmodium vinckei petteri infected in po dosed CD mouse assessed as mean survival time at 1 mg/kg/day, ip for 4 days measured upto day 21 post-infection; assay type: functional; outline: as §3
[17] = test system: Plasmodium vinckei petteri; assay: Antiplasmodial activity against Plasmodium vinckei petteri infected in po dosed CD mouse assessed as mean survival time at 1 mg/kg/day, po for 4 days measured upto day 21 post-infection; assay type: functional; outline: as §3
[18] = test system: Plasmodium vinckei petteri; assay: Antiplasmodial activity against Plasmodium vinckei petteri infected in po dosed CD mouse assessed as mean survival time at 10 mg/kg/day, po for 4 days measured upto day 21 post-infection; assay type: functional; outline: as §3
[19] = test system: Plasmodium vinckei petteri; assay: Antiplasmodial activity against Plasmodium vinckei petteri infected in po dosed CD mouse assessed as extended mean survival time at 1 mg/kg/day, ip for 4 days; assay type: functional; outline: as §3
[20] = test system: Plasmodium vinckei petteri; assay: Antiplasmodial activity against Plasmodium vinckei petteri infected in po dosed CD mouse assessed as extended mean survival time at 5 mg/kg/day, ip for 4 days; assay type: functional; outline: as §3
[21] = test system: Plasmodium vinckei petteri; assay: Antiplasmodial activity against Plasmodium vinckei petteri infected in po dosed CD mouse assessed as extended mean survival time at 0.5 mg/kg/day, ip for 4 days; assay type: functional; outline: as §3
[22] = test system: Plasmodium vinckei petteri; assay: Antiplasmodial activity against Plasmodium vinckei petteri infected in po dosed CD mouse assessed as extended mean survival time at 1 mg/kg/day, po for 4 days measured upto day 21 post-infection; assay type: functional; outline: as §3
[23] = test system: Plasmodium vinckei petteri; assay: Antiplasmodial activity against Plasmodium vinckei petteri infected in po dosed CD mouse assessed as extended mean survival time at 10 mg/kg/day, po for 4 days; assay type: functional; outline: as §3
[24] = test system: Plasmodium vinckei petteri; assay: Antiplasmodial activity against Plasmodium vinckei petteri infected in po dosed CD mouse assessed as extended mean survival time at 20 mg/kg/day, po for 4 days; assay type: functional; outline: as §3
[25] = test system: Plasmodium vinckei petteri; assay: Antiplasmodial activity against Plasmodium vinckei petteri infected in po dosed CD mouse assessed as mean survival time at 0.5 mg/kg/day, ip for 4 days measured upto day 21 post-infection; assay type: functional; outline: as §3
[26] = test system: Plasmodium vinckei petteri; assay: Antiplasmodial activity against Plasmodium vinckei petteri infected in CD mouse assessed as suppression of parasitemia at 0.5 mg/kg/day, ip measured on day 5 post-infection by Giemsa staining; assay type: functional; details: 120 h, route intraperitoneal; outline: as §2
[27] = test system: Plasmodium berghei; assay: Antiplasmodial activity against Plasmodium berghei infected in ip dosed mouse; assay type: functional
[28] = test system: Plasmodium yoelii yoelii; assay: Antiplasmodial activity against Plasmodium yoelii yoelii infected in po dosed rodents; assay type: functional
[29] = test system: Plasmodium falciparum; assay: Antiplasmodial activity against Plasmodium falciparum F32 assessed as suppression of parasitemia after 4 hrs by Giemsa staining; assay type: functional, organism-based; details: F32, 4 h
Outline: (§4)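 Asexual blood-stage P. falciparum growth inhibition, run by a modified Desjardins method. Parasites were grown by a modified Trager–Jensen culture and synchronized by magnetic enrichment plus 5% D-sorbitol lysis. F32 is chloroquine-sensitive; FcB1 and W2 are chloroquine-resistant. IC50 is the mean ± SEM of at least three independent experiments.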

[30] = test system: Plasmodium falciparum; assay: Antiplasmodial activity against Plasmodium falciparum FcB1/Columbia assessed as suppression of parasitemia after 4 hrs by Giemsa staining; assay type: functional, organism-based; outline: as §4
[31] = test system: Plasmodium falciparum; assay: Antiplasmodial activity against Plasmodium falciparum W2 assessed as suppression of parasitemia after 4 hrs by Giemsa staining; assay type: functional, organism-based; details: W2, 4 h; outline: as §4

In the case of CCN(CC)CCCC(C)Nc1ccnc2cc(Cl)ccc12 (stereo not drawn) [CHLOROQUINE], the Activity [1] is reported as greater than 0.5 µM, the Activity [2] is reported as greater than 500 nM and the Activity [3] is reported as greater than 500 nM. For the same compound, the inhibition in vivo at 1 mg/kg/day [4] was no more than 0%, the inhibition in vivo at 5 mg/kg/day [5] was 100% and the inhibition in vivo at 10 mg/kg/day [6] was 100%. For the same compound, the MST [7] was 12.8 days, the MST [8] was 19.2 days and the MST [9] was 43.87 days.

CC[C@H](C)C(=O)O[C@@H]1[C@H]2C(C)=CC(=O)[C@@H](O)[C@]2(C)[C@H]2[C@@H](O)[C@H](O)[C@@]3(C)OC[C@@]24[C@@H]1OC(=O)[C@H](OC(=O)[C@@H](C)CC)[C@@H]34 [SIMALIKALACTONE E] gave an IC50 [10] of 1.12 µM, an Activity [1] of 6.574 µM and an Activity [2] of 33 nM. It also gave an Activity [3] of 47 nM, an inhibition in vivo at 1 mg/kg/day [4] of 98% and an inhibition in vivo at 5 mg/kg/day [5] of 100%. It also gave an inhibition in vivo at 1 mg/kg/day [11] of 55%, an inhibition in vivo at 20 mg/kg/day [12] of 100% and an inhibition in vivo at 10 mg/kg/day [13] of 95%. The ED50 [14] was 0.5 mg/kg/day, the ED50 [15] was 1 mg/kg/day and the MST [16] was 18.6 days. It also gave an ED50 ([16]; Plasmodium vinckei) of 3 mg/kg/day, an MST [7] of 11.4 days and an MST [17] of 11 days. It also gave an MST [18] of 12.4 days, an MST [19] of 93.89 days and an MST [20] of 20.57 days. For the same compound, the MST [21] was 41.07 days, the MST [22] was 13.61 days and the MST [23] was 15.01 days. It also gave an MST [24] of 16.41 days, an MST [25] of 16.4 days and an inhibition in vivo at 0.5 mg/kg/day [26] of 59%.

With CC[C@@H](C)C(=O)O[C@H]1C(=O)O[C@@H]2C[C@H]3C(C)=CC(=O)[C@@H](O)[C@]3(C)[C@H]3[C@@H](O)[C@H](O)[C@]4(C)OC[C@]32[C@@H]14 [SIMALIKALACTONE D] the Activity [1] was 0.058 µM, the Activity [2] was less than 2 nM and the Activity [3] was less than 20 nM. The ED50 [27] was 0.2 mg/kg/day and the ED50 [28] was 3.7 mg/kg/day.

In the case of COc1cc(NC(C)CCCN)c2ncccc2c1 (stereo not drawn) [PRIMAQUINE], the IC50 [29] is reported as 6.17 µM, the IC50 [30] is reported as 8.9 µM and the IC50 [31] is reported as 7.14 µM. It also gave an IC50 [10] of 8.9 µM and an Activity [1] of 340 µM.
